Some results are limits rather than exact numbers.

Assay [1] has as its system Mus musculus. The assay can be described thus: Sedative activity in po dosed mouse assessed as reduction in locomotor activity during 60 mins period immediately prior to and after dosing. It counts as functional. As to conditions: 1 h, read-out: MED. An outline of the steps:
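Given orally, with doses in mg/kg. The racemate and individual isomers were run by the earlier reported procedure. The value is the minimum effective dose that reduced locomotor activity.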

Assay [2] relates to Mus musculus. The assay can be described thus: Antidepressant activity in po dosed mouse assessed as antagonism of reserpine-induced hypothermia dosed 17 hrs after reserpine challenge. In kind it is functional. An outline of the steps:
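Oral dosing, with doses in mg/kg. The racemate and separated optical isomers were tested by the previously published method. Potency is expressed as the ED10 for antagonism of reserpine-induced hypothermia.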

As to `COc1cccc(OC[C@@H]2CNCCO2)c1`, the minimal effective dose in the assay on Mus musculus [1] amounted to 1 mg/kg. Besides, the ED10 in the assay with Mus musculus [2] was above 100 mg/kg.
For `COc1cccc(OC[C@H]2CNCCO2)c1` the same measures were 30 mg/kg and above 100 mg/kg.
For `COc1cccc(OCC2CNCCO2)c1` (racemic), in that order: 3 mg/kg and above 100 mg/kg.
For `CCOc1ccccc1OCC1CNCCO1` (racemic) [VILOXAZINE] the same measures were 3 mg/kg and 0.3 mg/kg.
Regarding `CCOc1ccccc1OC[C@H]1CNCCO1` [(R)-VILOXAZINE], the minimal effective dose in the assay on Mus musculus [1] came to 30 mg/kg. Further, the ED10 with Mus musculus [2] was 1 mg/kg.
For `CCOc1ccccc1OC[C@@H]1CNCCO1` [(S)-VILOXAZINE], in that order: 1 mg/kg and 0.1 mg/kg.

(Values after ChEMBL document CHEMBL3272233, “Optical isomers of 2-(2-ethoxyphenoxymethyl)tetrahydro-1,4-oxazine (viloxazine) and related compounds” (1976).)
